Experimental findings from ChEMBL document CHEMBL3244428, “Synthesis and antifungal properties of certain 7-alkylaminopyrazolo[1,5-a]pyrimidines” (J Med Chem, 1977) are described below.

Values after ≈ are worked out from the molar mass of the structure shown. Active and inactive are the calls of the source. No cut-off for these calls is given here.

The MIC is the lowest concentration found to suppress growth.

Series [1] concerns Trichophyton mentagrophytes. The experiment in a line: Fungicidal activity against Trichophyton mentagrophytes clinical isolate after 48 hrs by broth dilution method. Format: functional. Summed up:
(§1)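 Broth dilution in chemically defined medium, with serial dilutions spanning 0.32 to 0.005 µmol/ml. Dermatophyte plates were read after 48 h at 30 °C.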

For series [2], the system named is Trichophyton mentagrophytes. Kind of series: Fungistatic activity against Trichophyton mentagrophytes clinical isolate after 48 hrs by broth dilution method. Format: functional. In short, it runs like this:
as §1
In general terms: Broth dilution looks for growth in wells or tubes with falling amounts of substance.

The subject of series [3] is Trichophyton mentagrophytes. The experiment in a line: Antifungal activity against Trichophyton mentagrophytes infected in guinea pig assessed as cure rate of dermal infection at nonirritating dose administered topically bid started on day 3 post infection continued for 8 days measured every other day through day 14 relative to vehicle-treated control. Format: functional, organism-based. Summed up: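 Guinea pig T. mentagrophytes skin infection model, treated topically. Compounds were given at non-irritating concentrations, either as a w/v solution in propylene glycol (20%), 70% sorbitol (3%) and ethanol (78%) or in a petrolatum ointment. Treated animals were compared with infected, vehicle-only controls.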

For series [4], the system named is Cavia porcellus. The experiment in a line: Toxicity in guinea pig skin assessed as erythema administered topically bid measured on day 6. Conditions: in vivo, topical_or_ocular. It counts as organism-based. In short, it runs like this:
(§2)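 Intact or abraded skin of uninfected guinea pigs was treated topically with 1.0% w/v compound. The vehicle was either a solution of propylene glycol (20%), 70% sorbitol (3%) and ethanol (78%) or a petrolatum ointment. Skin was scored for erythema and scaling up to day 6, against vehicle-treated controls.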

Series [5] has as its system Cavia porcellus. Kind of series: Toxicity in guinea pig skin assessed as scaling administered topically bid measured on day 6. Format: organism-based. Conditions: in vivo, topical_or_ocular. Summed up: as §2
Series [6] has as its system Cavia porcellus. The experiment in a line: Toxicity in guinea pig assessed as skin irritation administered topically bid measured on day 6. Format: organism-based. The settings on record: in vivo, topical_or_ocular. Summed up:
as §2

The mark [7] stands for this setting: Trichophyton mentagrophytes, 48 h, read-out: MIC.

Take `CCN(CC)c1cc(C)nc2ccnn12`: the MLC in series [1] is >320 µM. For the same compound, the MIC in series [2] (setting [7]) was > 320 µM.
`CCCCCCCC/C=C/CCCCCCCCNc1cc(C)nc2c(Br)cnn12` yielded an MLC in series [1] of 20 µM (≈ 9.55 µg/mL). In addition, the outcome in series [3] was Active. In addition, in series [2] (setting [7]), the minimum inhibitory concentration (MIC) was 10 µM (≈ 4.78 µg/mL).
`CCCCCCCCNc1ccnc2ccnn12.Cl` returned an MLC in series [1] of 80 µM. In addition, the Activity result in series [4] and in series [5] was “Toxic” each time. For the same compound, the result in series [3] was inactive. The MIC in series [2] (setting [7]) came to 10 µM.
Consider `Cc1cc(NCC(=O)O)n2nccc2n1`, for which the MLC in series [1] was >320 µM. In addition, in series [2] (setting [7]), the minimum inhibitory concentration (MIC) is > 320 µM.
On to `CCCCCCCCSc1cc(C)nc2ccnn12`, for which the MLC in series [1] was determined as 160 µM (≈ 44.4 µg/mL). Further, the MIC in series [2] (setting [7]) worked out at 20 µM (≈ 5.55 µg/mL). In series [6], the Activity entry was “Toxic”.
For the compound `CCCCCCCNc1cc(C)nc2ccnn12`, in series [1], the MLC was found to be 320 µM (≈ 78.8 µg/mL). For the same compound, the MIC in series [2] (setting [7]) stood at 40 µM (≈ 9.85 µg/mL).
As to `CCCCCCCCNc1cc(C(=O)OCC)nc2ccnn12`, the MLC in series [1] is >320 µM. In addition, the minimum inhibitory concentration (MIC) in series [2] (setting [7]) came to 320 µM (≈ 102 µg/mL).
The corresponding values for `CCCCCCCCNc1cc(C)nc2c(C(=O)OCC)cnn12` are >320 µM and 320 µM (≈ 106 µg/mL).
For the compound `CCCCCCCCNc1cc(C)nc2ccnn12` [listing 1 of 2 here], in series [1], the MLC was 160 µM (≈ 41.7 µg/mL). The Activity result in series [4] and in series [5] was “Toxic” each time. In series [2] (setting [7]), the minimal inhibitory concentration (MIC) worked out at 20 µM (≈ 5.21 µg/mL).
With `CCCCCCCCNc1c(C)c(Cl)nc2ccnn12`, the MLC in series [1] was >320 µM. The MIC in series [2] (setting [7]) is > 320 µM.
The corresponding values for `CCCCCCCCNc1cc(Cl)nc2ccnn12` are 320 µM (≈ 89.9 µg/mL) and 20 µM (≈ 5.62 µg/mL).
Taken in the same sequence, the figures for `Cc1cc(NCCCN2CCOCC2)n2nccc2n1.Cl` were 320 µM and > 320 µM.
The corresponding values for `Cc1cc(N2CCCCC2)n2nccc2n1` are >320 µM and > 320 µM.
Regarding `CCCCCCCCNc1c(C)c(C)nc2ccnn12`, in series [1], the MLC is >320 µM. Moreover, the MIC in series [2] (setting [7]) worked out at 10 µM (≈ 2.74 µg/mL).
`CCCCCCCCNc1cc(C)nc2ccnn12.Cl` returned an MLC in series [1] of 160 µM. The Activity result in series [4] and in series [5] was “Toxic” in each case. The compound further had an MIC in series [2] of 20 µM.
For `CCCNc1cc(C)nc2c(Br)cnn12`, the MLC in series [1] came out at 320 µM (≈ 86.1 µg/mL). In series [2] (setting [7]), the MIC was determined as 80 µM (≈ 21.5 µg/mL).
Consider `CCCCCCCCNc1cc(C(C)C)nc2ccnn12`, for which the MLC in series [1] was >320 µM. For the same compound, in series [2] (setting [7]), the MIC was determined as 20 µM (≈ 5.77 µg/mL).
`Cc1cc(NCc2ccc(Cl)cc2Cl)n2nccc2n1`: in series [1], the MLC is >320 µM. In addition, the MIC in series [2] (setting [7]) worked out at 40 µM (≈ 12.3 µg/mL).
Taken in the same sequence, the figures for `CCCCCCNc1cc(C)nc2ccnn12` were 320 µM (≈ 74.3 µg/mL) and 40 µM (≈ 9.29 µg/mL).
As for `CCCCCCCC/C=C/CCCCCCCCNc1cc(C)nc2ccnn12`, the MLC in series [1] came to 10 µM (≈ 3.99 µg/mL). Also, the Activity entry in series [4] and in series [5] was “Toxic” each time. In series [3], the result was inactive. Further, the minimal inhibitory concentration (MIC) in series [2] (setting [7]) was found to be 5 µM (≈ 1.99 µg/mL).
Turning to `CCCCCCCCCCNc1cc(C)nc2ccnn12`, in series [1], the MLC was >320 µM. In addition, the MIC in series [2] (setting [7]) was 40 µM (≈ 11.5 µg/mL).
Consider `CCCCCCCCNc1cc(C)nc2ccnn12` [listing 2 of 2 here], for which the result in series [3] was inactive.
As to `CCCCCCCCCCNc1cc(Cl)nc2ccnn12`, the MLC in series [1] was >320 µM. Also, the MIC in series [2] (setting [7]) was > 320 µM.
